Data: ChEMBL document CHEMBL5696442, “Discovery of type II inhibitors of TGFβ-activated kinase 1 (TAK1) and mitogen-activated protein kinase kinase kinase kinase 2 (MAP4K2)” (J Med Chem, 2015)

Tests used:
[1] = molecular target: T1, Tyrosine-protein kinase Fes/Fps (Homo sapiens, UniProt P07332); assay: Inhibition of FES Lys1 labeling site in human Huh-7 cell lysate at 1 uM by KiNativ Profiling analysis relative to control; format: subcellular
[2] = molecular target: T2, Tyrosine-protein kinase ABL1 (Homo sapiens, UniProt P00519); assay: Inhibition of ABL Lys1 labeling site in human Huh-7 cell lysate at 1 uM by KiNativ Profiling analysis relative to control; format: subcellular
BaF3 [3] = assay: Antiproliferative activity against parental mouse BaF3 cells harbouring Bcr/Abl assessed reduction in cell viability measured after 48 hrs by Celltiter-glo assay; format: functional, cell-based; conditions: BaF3, 48 h
How it was run: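 Cells were grown with serial dilutions of compound for 48 h, and viability was read by CellTiter-Glo. IC50 was derived from the dose–response curve. Parental Ba/F3 cells were grown in the presence of interleukin 3. The BCR-ABL line is BCR-ABL-dependent Ba/F3.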

[4] = molecular target: T1, Tyrosine-protein kinase Fes/Fps; assay: Inhibition of FES (unknown origin) by KiNativ Profiling analysis
[5] = molecular target: T3, Tyrosine-protein kinase Fer (Homo sapiens, UniProt P16591); assay: Inhibition of FER (unknown origin) ACT labeling site by KiNativ Profiling analysis
Target sequence in this assay (P16591 whole entry): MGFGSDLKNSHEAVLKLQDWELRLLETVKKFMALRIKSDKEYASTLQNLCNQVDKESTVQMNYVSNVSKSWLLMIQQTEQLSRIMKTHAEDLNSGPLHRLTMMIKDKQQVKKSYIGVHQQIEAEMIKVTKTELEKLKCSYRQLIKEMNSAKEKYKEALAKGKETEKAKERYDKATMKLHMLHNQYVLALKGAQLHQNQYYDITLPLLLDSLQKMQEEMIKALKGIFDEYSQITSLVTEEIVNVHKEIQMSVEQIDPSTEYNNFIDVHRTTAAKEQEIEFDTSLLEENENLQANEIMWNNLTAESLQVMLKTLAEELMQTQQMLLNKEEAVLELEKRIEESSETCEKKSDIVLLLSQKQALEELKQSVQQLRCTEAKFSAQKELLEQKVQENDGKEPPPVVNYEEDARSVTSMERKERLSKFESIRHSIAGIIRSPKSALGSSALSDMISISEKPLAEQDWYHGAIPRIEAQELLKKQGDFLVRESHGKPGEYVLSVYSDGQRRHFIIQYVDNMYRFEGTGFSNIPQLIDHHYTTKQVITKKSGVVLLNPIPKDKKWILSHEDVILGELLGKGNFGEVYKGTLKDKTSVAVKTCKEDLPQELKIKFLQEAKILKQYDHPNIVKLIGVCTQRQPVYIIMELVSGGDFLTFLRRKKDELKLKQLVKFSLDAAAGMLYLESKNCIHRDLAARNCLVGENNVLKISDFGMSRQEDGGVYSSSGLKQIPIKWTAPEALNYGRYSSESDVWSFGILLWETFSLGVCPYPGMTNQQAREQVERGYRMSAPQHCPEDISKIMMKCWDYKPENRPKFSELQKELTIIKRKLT

[6] = molecular target: T2, Tyrosine-protein kinase ABL1; assay: Inhibition of ABL ACT labeling site in human Huh-7 cell lysate at 1 uM by KiNativ Profiling analysis relative to control; format: subcellular
[7] = molecular target: T4, Mitogen-activated protein kinase kinase kinase kinase 2 (Homo sapiens) (UniProt Q12851); assay: Inhibition of MAP4K2 Lys1 labeling site in human A-375 cells at 0.5 uM by KiNativ Profiling analysis relative to control; format: cell-based
T4 sequence (whole entry): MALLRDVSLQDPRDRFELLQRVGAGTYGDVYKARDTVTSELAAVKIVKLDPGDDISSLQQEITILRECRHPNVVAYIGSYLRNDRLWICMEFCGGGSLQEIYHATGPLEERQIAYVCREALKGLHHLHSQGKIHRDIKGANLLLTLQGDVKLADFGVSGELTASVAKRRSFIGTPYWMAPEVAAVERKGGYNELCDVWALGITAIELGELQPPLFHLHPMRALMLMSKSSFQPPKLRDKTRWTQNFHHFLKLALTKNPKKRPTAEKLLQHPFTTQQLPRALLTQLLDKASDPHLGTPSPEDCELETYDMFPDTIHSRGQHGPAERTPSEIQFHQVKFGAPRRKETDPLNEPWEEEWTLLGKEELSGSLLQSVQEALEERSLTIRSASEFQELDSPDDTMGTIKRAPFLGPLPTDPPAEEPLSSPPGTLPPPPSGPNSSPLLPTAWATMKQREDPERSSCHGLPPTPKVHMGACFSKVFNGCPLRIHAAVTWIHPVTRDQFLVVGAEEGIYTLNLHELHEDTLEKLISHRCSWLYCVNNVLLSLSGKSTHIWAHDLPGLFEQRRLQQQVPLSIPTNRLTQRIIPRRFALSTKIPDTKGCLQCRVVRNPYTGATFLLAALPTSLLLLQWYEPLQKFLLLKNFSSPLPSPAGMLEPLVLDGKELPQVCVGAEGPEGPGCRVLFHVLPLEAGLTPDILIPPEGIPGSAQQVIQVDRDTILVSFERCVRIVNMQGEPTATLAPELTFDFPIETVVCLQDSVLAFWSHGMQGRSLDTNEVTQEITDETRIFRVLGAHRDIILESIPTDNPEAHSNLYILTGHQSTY

BaF3 [8] = assay: Antiproliferative activity against parental mouse BaF3 cells assessed reduction in cell viability measured after 48 hrs by Celltiter-glo assay; format: functional, cell-based; conditions: BaF3, 48 h
[9] = molecular target: T3, Tyrosine-protein kinase Fer; assay: Inhibition of FER Lys1 labeling site in human Huh-7 cell lysate at 1 uM by KiNativ Profiling analysis relative to control; format: subcellular
Target sequence in this assay (P16591 whole entry, looked up): as the sequence (P16591 whole entry) above

[10] = molecular target: T5, Mitogen-activated protein kinase 14 (Homo sapiens, UniProt Q16539); assay: Inhibition of p38 alpha in human Huh-7 cell lysate at 1 uM by KiNativ Profiling analysis relative to control; format: subcellular
[11] = molecular target: T5, Mitogen-activated protein kinase 14; assay: Inhibition of p38 alpha (unknown origin) by KiNativ Profiling analysis
[12] = molecular target: T6, Mitogen-activated protein kinase kinase kinase 7 (Homo sapiens) (UniProt O43318); assay: Inhibition of TAK1 Lys2 labeling site in human A-375 cells at 0.5 uM by KiNativ Profiling analysis relative to control; format: cell-based
T6 sequence (whole entry): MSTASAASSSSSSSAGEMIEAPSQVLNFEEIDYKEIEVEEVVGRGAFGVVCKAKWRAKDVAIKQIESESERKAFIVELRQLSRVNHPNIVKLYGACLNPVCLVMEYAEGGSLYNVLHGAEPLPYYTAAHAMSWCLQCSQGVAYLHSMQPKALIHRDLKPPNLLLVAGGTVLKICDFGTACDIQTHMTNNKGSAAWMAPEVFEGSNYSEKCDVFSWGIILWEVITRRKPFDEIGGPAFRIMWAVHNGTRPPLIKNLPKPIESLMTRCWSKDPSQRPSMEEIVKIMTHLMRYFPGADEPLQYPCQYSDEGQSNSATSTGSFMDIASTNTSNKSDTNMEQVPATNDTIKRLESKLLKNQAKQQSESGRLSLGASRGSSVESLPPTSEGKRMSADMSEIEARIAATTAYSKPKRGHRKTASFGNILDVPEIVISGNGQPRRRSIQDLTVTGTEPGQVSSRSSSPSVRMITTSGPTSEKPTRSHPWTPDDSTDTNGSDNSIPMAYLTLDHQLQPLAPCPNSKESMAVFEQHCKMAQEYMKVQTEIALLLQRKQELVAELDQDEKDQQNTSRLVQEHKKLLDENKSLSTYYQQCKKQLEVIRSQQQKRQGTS

[13] = molecular target: T7, Mitogen-activated protein kinase kinase kinase kinase 2 (Homo sapiens, UniProt Q12851); assay: Inhibition of MAP4K2 (unknown origin) Lys1 labeling site by KiNativ Profiling analysis
T7 sequence (Q12851 whole entry): T4 sequence (whole entry)

[14] = molecular target: T8, Mitogen-activated protein kinase kinase kinase 7 (Homo sapiens, UniProt O43318); assay: Inhibition of TAK1 (unknown origin) Lys2 labeling site by KiNativ Profiling analysis
T8 sequence (O43318 whole entry): T6 sequence (whole entry)

[15] = Tmax in Swiss albino mouse at 10 mg/kg, po measured upto 24 hrs by LC/MS/MS analysis; format: ADME, organism-based; conditions: in vivo
How it was run: (§1)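 Blood was taken at 0, 0.25, 0.5, 1, 2, 4, 6, 8, 12 and 24 h from three mice per time point, into K2EDTA. Plasma was acetonitrile-precipitated and analyzed by LC/MS/MS (LLOQ 1.138 ng/mL).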

[16] = Oral bioavailability in Swiss albino mouse at 10 mg/kg measured upto 24 hrs by LC/MS/MS analysis; format: ADME, organism-based; conditions: in vivo; how it was run: as §1
[17] = Cmax in Swiss albino mouse at 10 mg/kg, po measured upto 24 hrs by LC/MS/MS analysis; format: ADME, organism-based; conditions: in vivo
[18] = AUC last in Swiss albino mouse at 1 mg/kg, iv measured upto 24 hrs by LC/MS/MS analysis; format: ADME, organism-based; conditions: in vivo
How it was run: (§2)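 Male Swiss albino mice. […] Blood was taken into K2EDTA from three mice per time point, from 0 to 24 h. Plasma was precipitated with acetonitrile and analysed by LC/MS/MS (LLOQ 1.138 ng/mL).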

[19] = AUC last in Swiss albino mouse at 10 mg/kg, po measured upto 24 hrs by LC/MS/MS analysis; format: ADME, organism-based; conditions: in vivo
[20] = Cmax in Swiss albino mouse at 1 mg/kg, iv measured upto 24 hrs by LC/MS/MS analysis; format: ADME, organism-based; conditions: in vivo; how it was run: as §2
[21] = Half life in Swiss albino mouse at 1 mg/kg, iv measured upto 24 hrs by LC/MS/MS analysis; format: ADME, organism-based; conditions: in vivo; how it was run: as §2
[22] = Volume of distribution at steady state in Swiss albino mouse at 1 mg/kg, iv measured upto 24 hrs by LC/MS/MS analysis; format: ADME, organism-based; conditions: in vivo
How it was run: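 Blood was sampled at 0, 0.083, 0.25, 0.5, 1, 2, 4, 8, 12 and 24 h (three mice per point, K2EDTA). Plasma was precipitated with acetonitrile and quantified by LC/MS/MS (LLOQ 1.138 ng/mL).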

[23] = molecular target: T9, Tyrosine-protein kinase CSK (Homo sapiens, UniProt P41240); assay: Inhibition of CSK ACT labeling site in human Huh-7 cell lysate at 1 uM by KiNativ Profiling analysis relative to control; format: subcellular
Ephrin type-A receptor 2 [24] = molecular target: T10, Ephrin type-A receptor 2 (Homo sapiens, UniProt P29317); assay: Inhibition of EphA2 ACT labeling site in human Huh-7 cell lysate at 1 uM by KiNativ Profiling analysis relative to control; format: subcellular
[25] = molecular target: T11, Mitogen-activated protein kinase kinase kinase 20 (Homo sapiens, UniProt Q9NYL2); assay: Inhibition of ZAK (unknown origin) Lys1 labeling site by KiNativ Profiling analysis
Ephrin type-A receptor 2 [26] = molecular target: T10, Ephrin type-A receptor 2; assay: Inhibition of EphA2 (unknown origin) ACT labeling site by KiNativ Profiling analysis
[27] = molecular target: T9, Tyrosine-protein kinase CSK; assay: Inhibition of CSK (unknown origin) ACT labeling site by KiNativ Profiling analysis
[28] = molecular target: T11, Mitogen-activated protein kinase kinase kinase 20; assay: Inhibition of ZAK Lys1 labeling site in human Huh-7 cell lysate at 1 uM by KiNativ Profiling analysis relative to control; format: subcellular
Target sequence in this assay (Q9NYL2 2-800 limits assumed): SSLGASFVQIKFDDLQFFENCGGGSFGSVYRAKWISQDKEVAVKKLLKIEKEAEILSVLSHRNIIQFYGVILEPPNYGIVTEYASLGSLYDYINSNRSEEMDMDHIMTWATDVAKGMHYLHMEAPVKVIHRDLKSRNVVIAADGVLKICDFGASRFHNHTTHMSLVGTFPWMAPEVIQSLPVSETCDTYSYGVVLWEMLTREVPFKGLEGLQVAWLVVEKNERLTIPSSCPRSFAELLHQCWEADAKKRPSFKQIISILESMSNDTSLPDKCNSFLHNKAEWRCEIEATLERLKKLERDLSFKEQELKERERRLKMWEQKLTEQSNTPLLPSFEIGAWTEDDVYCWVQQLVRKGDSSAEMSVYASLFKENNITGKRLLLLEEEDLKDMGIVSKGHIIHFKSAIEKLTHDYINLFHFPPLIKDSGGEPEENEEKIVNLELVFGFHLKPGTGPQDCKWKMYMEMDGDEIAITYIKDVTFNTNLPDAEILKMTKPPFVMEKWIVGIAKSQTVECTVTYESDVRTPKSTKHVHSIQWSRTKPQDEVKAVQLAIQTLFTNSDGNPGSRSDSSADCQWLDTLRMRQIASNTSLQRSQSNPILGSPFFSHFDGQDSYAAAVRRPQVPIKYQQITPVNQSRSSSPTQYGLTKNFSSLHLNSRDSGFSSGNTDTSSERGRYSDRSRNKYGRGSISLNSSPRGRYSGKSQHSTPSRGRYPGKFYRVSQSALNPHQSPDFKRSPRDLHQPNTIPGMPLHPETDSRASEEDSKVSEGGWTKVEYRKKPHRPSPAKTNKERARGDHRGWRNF

T5 sequence (Q16539 whole entry): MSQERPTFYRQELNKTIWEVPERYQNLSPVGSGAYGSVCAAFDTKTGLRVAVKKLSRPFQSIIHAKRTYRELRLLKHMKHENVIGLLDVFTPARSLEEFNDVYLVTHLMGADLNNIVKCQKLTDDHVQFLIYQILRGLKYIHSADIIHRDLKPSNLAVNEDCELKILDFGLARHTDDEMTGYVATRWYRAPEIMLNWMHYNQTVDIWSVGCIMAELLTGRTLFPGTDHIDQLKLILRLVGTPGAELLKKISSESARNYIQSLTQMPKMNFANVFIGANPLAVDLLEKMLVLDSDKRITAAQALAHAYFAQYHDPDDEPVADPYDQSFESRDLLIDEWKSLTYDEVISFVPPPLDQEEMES
T1 sequence (P07332 whole entry): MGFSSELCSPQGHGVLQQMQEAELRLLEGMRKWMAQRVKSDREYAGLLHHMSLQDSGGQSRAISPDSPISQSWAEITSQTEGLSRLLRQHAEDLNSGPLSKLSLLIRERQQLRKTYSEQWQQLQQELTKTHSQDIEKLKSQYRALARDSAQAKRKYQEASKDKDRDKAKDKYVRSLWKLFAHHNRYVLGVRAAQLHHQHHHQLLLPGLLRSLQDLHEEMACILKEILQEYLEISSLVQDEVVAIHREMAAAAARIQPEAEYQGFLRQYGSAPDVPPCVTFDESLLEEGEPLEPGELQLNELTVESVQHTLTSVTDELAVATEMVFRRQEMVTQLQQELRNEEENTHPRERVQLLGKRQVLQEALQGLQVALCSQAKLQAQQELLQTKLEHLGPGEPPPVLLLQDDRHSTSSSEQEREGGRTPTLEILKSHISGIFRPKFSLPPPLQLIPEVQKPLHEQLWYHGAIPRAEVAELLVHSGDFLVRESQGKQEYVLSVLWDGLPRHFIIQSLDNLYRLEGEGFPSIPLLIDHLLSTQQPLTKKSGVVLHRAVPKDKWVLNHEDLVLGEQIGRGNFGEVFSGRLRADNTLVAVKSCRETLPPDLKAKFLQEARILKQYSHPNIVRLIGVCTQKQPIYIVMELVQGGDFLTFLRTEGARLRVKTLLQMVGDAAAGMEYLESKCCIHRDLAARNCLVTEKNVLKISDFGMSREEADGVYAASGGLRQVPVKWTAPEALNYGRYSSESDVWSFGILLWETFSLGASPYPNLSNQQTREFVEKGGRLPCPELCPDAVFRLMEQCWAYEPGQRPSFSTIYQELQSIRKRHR
T2 sequence (P00519 whole entry): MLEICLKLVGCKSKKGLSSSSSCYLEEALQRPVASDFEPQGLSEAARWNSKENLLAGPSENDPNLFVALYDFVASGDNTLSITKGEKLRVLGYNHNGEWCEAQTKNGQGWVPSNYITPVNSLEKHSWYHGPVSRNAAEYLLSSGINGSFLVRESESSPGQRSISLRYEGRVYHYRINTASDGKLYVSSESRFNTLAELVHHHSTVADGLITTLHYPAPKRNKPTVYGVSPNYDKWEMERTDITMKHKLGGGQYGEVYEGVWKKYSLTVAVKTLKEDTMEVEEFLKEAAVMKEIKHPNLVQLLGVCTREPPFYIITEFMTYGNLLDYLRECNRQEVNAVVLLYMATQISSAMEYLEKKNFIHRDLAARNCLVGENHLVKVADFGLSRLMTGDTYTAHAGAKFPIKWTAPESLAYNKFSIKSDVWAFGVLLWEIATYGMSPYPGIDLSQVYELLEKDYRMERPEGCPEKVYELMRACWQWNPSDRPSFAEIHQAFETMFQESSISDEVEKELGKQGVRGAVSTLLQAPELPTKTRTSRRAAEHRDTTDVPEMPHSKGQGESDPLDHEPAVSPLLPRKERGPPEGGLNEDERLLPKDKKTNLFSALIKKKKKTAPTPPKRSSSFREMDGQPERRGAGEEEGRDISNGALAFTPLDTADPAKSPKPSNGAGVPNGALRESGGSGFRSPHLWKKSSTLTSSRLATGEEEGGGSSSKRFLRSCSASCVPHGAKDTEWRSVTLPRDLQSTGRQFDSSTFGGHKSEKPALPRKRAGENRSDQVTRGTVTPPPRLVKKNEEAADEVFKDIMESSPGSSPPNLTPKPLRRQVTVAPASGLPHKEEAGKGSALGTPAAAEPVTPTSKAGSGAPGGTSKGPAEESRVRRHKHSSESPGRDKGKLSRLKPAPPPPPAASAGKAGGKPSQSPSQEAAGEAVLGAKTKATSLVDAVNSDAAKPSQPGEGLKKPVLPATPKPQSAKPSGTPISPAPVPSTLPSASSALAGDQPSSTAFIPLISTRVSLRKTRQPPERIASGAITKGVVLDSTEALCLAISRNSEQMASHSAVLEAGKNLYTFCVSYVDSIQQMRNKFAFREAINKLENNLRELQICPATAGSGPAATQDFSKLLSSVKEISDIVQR
T10 sequence (P29317 whole entry): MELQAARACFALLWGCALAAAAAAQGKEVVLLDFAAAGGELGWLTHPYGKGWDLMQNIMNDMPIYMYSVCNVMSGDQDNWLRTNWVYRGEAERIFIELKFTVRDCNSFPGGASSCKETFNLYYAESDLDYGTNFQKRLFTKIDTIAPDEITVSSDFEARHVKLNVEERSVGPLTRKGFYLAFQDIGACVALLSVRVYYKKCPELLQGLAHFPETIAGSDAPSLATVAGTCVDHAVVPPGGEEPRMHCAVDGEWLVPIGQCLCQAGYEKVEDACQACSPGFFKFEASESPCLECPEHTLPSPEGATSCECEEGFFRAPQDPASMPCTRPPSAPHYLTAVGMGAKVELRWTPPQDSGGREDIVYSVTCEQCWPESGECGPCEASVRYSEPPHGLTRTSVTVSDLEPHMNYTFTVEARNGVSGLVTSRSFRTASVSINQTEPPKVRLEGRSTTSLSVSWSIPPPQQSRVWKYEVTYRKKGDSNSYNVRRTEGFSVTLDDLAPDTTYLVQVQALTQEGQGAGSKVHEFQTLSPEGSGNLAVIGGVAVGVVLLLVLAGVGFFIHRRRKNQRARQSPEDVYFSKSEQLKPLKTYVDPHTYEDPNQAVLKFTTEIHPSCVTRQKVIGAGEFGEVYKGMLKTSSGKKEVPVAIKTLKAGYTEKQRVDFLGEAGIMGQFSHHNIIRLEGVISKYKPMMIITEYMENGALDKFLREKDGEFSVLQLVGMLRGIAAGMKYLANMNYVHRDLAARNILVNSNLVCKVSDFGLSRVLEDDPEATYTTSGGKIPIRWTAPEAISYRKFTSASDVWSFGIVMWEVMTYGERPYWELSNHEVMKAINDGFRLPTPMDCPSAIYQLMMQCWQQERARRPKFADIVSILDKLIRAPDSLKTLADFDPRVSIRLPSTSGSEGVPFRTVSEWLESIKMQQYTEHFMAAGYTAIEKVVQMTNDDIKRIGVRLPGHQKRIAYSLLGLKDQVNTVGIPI

Structure (SMILES) | inhibition [1] [%] | inhibition [2] [%] | IC50 [4] [nM] | IC50 [5] [nM] | inhibition [6] [%] | inhibition [7] [%] | inhibition [10] [%] | IC50 [11] [nM] | inhibition [12] [%] | IC50 [13] [nM] | IC50 [14] [nM] | Tmax [15] [h] | F [16] [%] | Cmax [17] [ng/mL] | AUClast [18] [ng·h/mL] | AUClast [19] [ng·h/mL] | Cmax [20] [ng/mL] | t1/2 [21] [h] | IC50 (BaF3 [3]) [nM] | IC50 (BaF3 [8]) [nM] | also measured
CCN1CCN(Cc2ccc(NC(=O)c3ccc(C)c(Oc4cc(NC)ncn4)c3)cc2C(F)(F)F)CC1 | 78.5 | 58.4 | 252 | 577 | 74.1 | 91.3 | 98.6 | 250 | 78.5 | – | – | – | – | – | – | – | – | – | 46 | > 10000 | inhibition [9]: 75.8%
CCN1CCN(Cc2ccc(NC(=O)c3ccc(C)c(Oc4ncnc5[nH]c(C)cc45)c3)cc2C(F)(F)F)CC1 | 82.7 | – | 69.7 | 74.8 | 59.6 | > 94 | 82.8 | 149 | 57.7 | 18.2 | 41.1 | 4 | 38.6 | 233 | 554 | 2136 | 317 | 2.94 | 20 | > 10000 | Vdss [22]: 5.42 L/kg
CCN1CCN(Cc2ccc(NC(=O)c3ccc(C)c(Oc4ncnc5cc(OC)c(OC)cc45)c3)cc2C(F)(F)F)CC1 | 94.7 | 78.8 | 50.8 | 36.1 | 80.6 | 93.2 | – | – | 83.7 | 30.5 | 129 | – | – | – | – | – | – | – | 92 | > 10000 | inhibition [9]: 92.9%

Further lines, with some results ahead:

inhibition [1] [%] | inhibition [2] [%] | IC50 [4] [nM] | IC50 [5] [nM] | inhibition [6] [%] | inhibition [7] [%] | inhibition [10] [%] | IC50 [11] [nM] | inhibition [12] [%] | IC50 [13] [nM] | IC50 [14] [nM] | Tmax [15] [h] | F [16] [%] | Cmax [17] [ng/mL] | AUClast [18] [ng·h/mL] | AUClast [19] [ng·h/mL] | Cmax [20] [ng/mL] | t1/2 [21] [h] | Structure (SMILES) | IC50 (BaF3 [3]) [nM] | IC50 (BaF3 [8]) [nM] | also measured
– | – | – | – | 74.2 | > 86 | 85.2 | 130 | 77.7 | 19.8 | 44.9 | 2 | 21.8 | 134 | 236.6 | 516.2 | 230.9 | 2.33 | CCN1CCN(Cc2ccc(NC(=O)c3ccc(C)c(Oc4ncnc5[nH]ccc45)c3)cc2C(F)(F)F)CC1 | 55 | 8160 | Vdss [22]: 9.5 L/kg
– | 77.2 | – | – | 92.8 | 84.3 | 91.8 | 70.1 | 74.3 | 20.6 | 217 | – | – | – | – | – | – | – | CCN1CCN(Cc2ccc(NC(=O)c3ccc(C)c(CCc4cnc5[nH]ccc5c4OC)c3)cc2C(F)(F)F)CC1 | 10 | 4810 | inhibition [23]: 89.9%; inhibition (Ephrin type-A receptor 2 [24]): 80.9%; IC50 [25]: 72.5 nM; IC50 (Ephrin type-A receptor 2 [26]): 77.1 nM; IC50 [27]: 12.5 nM; inhibition [28]: > 96%
– | – | – | – | 93 | 89.9 | 96.6 | 29.8 | 86.5 | 43.8 | 75.5 | 0.5 | 11.1 | 61.3 | 167.9 | 186.2 | 280.3 | 0.87 | CCN1CCN(Cc2ccc(NC(=O)c3ccc(C)c(Oc4ncnc5[nH]ncc45)c3)cc2C(F)(F)F)CC1 | 55 | 7910 | IC50 [25]: 127 nM; inhibition [28]: 95.2%; Vdss [22]: 6.1 L/kg
